Compound activity: PubChem, Johns Hopkins Ion Channel Center
An excerpt weighted towards active compounds, which were near 3.8% of everything screened.
KCNQ1 block: human KCNQ1 channel inhibition; P51787; CHO-K1 KCNQ1, FluxOR thallium flux fluorescence; stronger effect = higher value; B-score at 10 µM; 310,000 tested, 1.3% active; AID 2642;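 active means compounds whose thallium flux B-score, printed positive for inhibition, exceeds three library SD while starting fluorescence stays within three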;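 further: channel opened by potassium depolarization with thallium stimulus after 20 min compound exposure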
KCNK9 block: human KCNK9 channel inhibition; HEK293 KCNK9, FluxOR thallium flux fluorescence; stronger effect = lower value; B-score at 10 µM; AID 488922; 310,000 tested, 1.2% active;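 active means ratio B-score over 3 SD below the library mean, with starting fluorescence within 5 SD of its mean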;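 further: negative B-score means less thallium flux so channel inhibition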
Target sequence (Q9NPC2 whole entry, looked up): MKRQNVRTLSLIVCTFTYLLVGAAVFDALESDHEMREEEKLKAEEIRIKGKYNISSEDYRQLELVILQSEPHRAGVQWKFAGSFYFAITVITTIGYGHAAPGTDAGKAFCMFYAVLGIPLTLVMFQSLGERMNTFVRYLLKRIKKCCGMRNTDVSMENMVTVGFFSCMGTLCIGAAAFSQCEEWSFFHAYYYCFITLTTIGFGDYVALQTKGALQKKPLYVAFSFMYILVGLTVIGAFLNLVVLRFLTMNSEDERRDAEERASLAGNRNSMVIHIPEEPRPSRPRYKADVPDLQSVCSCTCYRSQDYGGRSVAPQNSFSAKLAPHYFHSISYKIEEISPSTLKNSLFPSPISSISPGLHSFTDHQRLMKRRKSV
Kir21 inh: inhibitors of mouse Kir2.1 inward-rectifier potassium channel. B-score at 10 µM. 310,000 tested, 0.85% active. AID 1672. P35561. HEK293-Kir2.1, FluxOR thallium flux fluorescence; stronger effect = lower value;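 active means fluorescence ratio B-score at or below minus 3 SD of library scores, with starting-brightness B-score within 2 SD, cut at about -4.2 in these data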;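 further: channel flux triggered by added potassium and thallium sulfate stimulus; B-score of peak minus minimum fluorescence over baseline after thallium stimulus; more negative B-score means stronger Kir2.1 block with less thallium influx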
KCNQ1 pot: potentiators or activators of human KCNQ1 potassium channel. AID 2648. CHO-K1 KCNQ1, thallium flux FluxOR fluorescence; stronger effect = higher value. P51787. 310,000 tested, 0.35% active. B-score at 10 µM;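 active means fluorescence ratio B-score, a plate-corrected score, at least three library SD, with initial intensity B-score within 5 SD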
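Test system: CHO-K1 cells stably expressing KCNQ1 / Medium: assay buffer / Also added: depolarizing K+/Tl+ stimulus, K2SO4 and Tl2SO4 each 12.5 mM in 5x stock / Incubation: 90 min dye loading and 20 min compound exposure, both at room temperature / Signal: thallium influx via FluxOR fluorescence, kinetic imaging / Evaluation: B score of baseline-normalized fluorescence ratio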
KCNK3 inh: human KCNK3 channel inhibition, primary screen; O14649; CHO-KCNK3 thallium flux, FluxOR fluorescence; stronger effect = lower value; B-score at 10 µM; 340,000 tested, 0.84% active; AID 602410;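 active means B-score under library mean minus 4 SD, starting fluorescence ratio at most library mean plus 5 SD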;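 further: more negative B-score means stronger inhibition of thallium flux through KCNK3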
Target sequence (O14649 whole entry, looked up): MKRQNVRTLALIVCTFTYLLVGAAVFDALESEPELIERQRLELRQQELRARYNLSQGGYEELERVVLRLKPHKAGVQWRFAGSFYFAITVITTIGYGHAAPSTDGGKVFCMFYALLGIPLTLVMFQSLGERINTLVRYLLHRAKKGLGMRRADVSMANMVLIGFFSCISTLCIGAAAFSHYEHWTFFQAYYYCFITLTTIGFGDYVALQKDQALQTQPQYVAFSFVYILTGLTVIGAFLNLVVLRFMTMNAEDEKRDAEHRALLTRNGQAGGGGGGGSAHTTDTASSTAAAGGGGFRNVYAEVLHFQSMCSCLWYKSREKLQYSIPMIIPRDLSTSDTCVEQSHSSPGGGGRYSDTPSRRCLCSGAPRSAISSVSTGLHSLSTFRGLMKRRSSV
hERG protect: compounds protecting human hERG from proarrhythmic drug block | Q12809 | CHO-hERG, FluxOR thallium flux, dofetilide IC70 present | activation (rescue from dofetilide block), less the hit threshold, % at 10 µM | 310,000 tested, 0.51% active | AID 1511;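 active means activation above the mean of controls blocked by dofetilide plus 5 SD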;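 further: thallium influx through hERG after potassium depolarization seen as dye fluorescence rise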
KCNQ1 inh valid: reconfirmed blocker of the human KCNQ1 potassium channel; shares compounds with KCNQ1 block; KCNQ1 cell line, FluxOR thallium flux fluorescence; inhibition, % at 10 µM; 1,600 tested, 93% active;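 active means primary screen active, with duplicate mean exceeding buffer control mean plus 3 SD of buffer wells, cut at about 28% in these data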;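 further: 0% = buffer control ratio and 100% = XE991 inhibitor control ratio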
CHO KCNQ1 ctr: counter-screen for KCNQ1 inhibitors: effect in parental CHO cells | shares compounds with KCNQ1 block | parental CHO-K1, FluxOR thallium flux fluorescence ratio; stronger effect = lower value; zero means no signal rise above baseline | fluorescence ratio (Tl flux) at 10 µM | 1,600 tested, 21% active | AID 588366;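 active means mean of duplicate thallium-flux fluorescence ratios in parental host cells more than 5 SD below the buffer control mean, cut at about 0.38 in these data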;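 further: ratio is peak minus minimum fluorescence divided by baseline fluorescence; actives read low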
KCNQ1 ephys val: confirmation of human KCNQ1 potassium channel inhibitors by electrophysiology | 490 tested, 20% active | AID 624120 | KCNQ1-CHO cells, automated patch clamp current | shares compounds with KCNQ1 block | calls only at 10 µM;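 active means KCNQ1 current drop exceeding 3 SD of negative control wells, seen in both duplicate runs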;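 further: steady state current during a 2 s step from -80 to +40 mV; negative values mean current inhibition and positive values mean potentiation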
KCNQ2 spec: KCNQ1 inhibitor that also blocks rat KCNQ2 channel; shares compounds with KCNQ1 block; KCNQ2 cells, FluxOR thallium flux fluorescence; inhibition, % at 10 µM; 1,600 tested, 71% active; AID 651746;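 active means mean percent inhibition of the KCNQ2 thallium signal more than 5 SD above the buffer-only control wells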;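 further: KCNQ2 expressed in CHO cells; 0% = buffer control wells and 100% = XE-991 inhibitor control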
KCNQ1 KCNE1 spec: KCNQ1 inhibitor that also blocks human KCNQ1/KCNE1 channel; shares compounds with KCNQ1 block; KCNQ1/KCNE1 cells, FluxOR thallium flux fluorescence; inhibition, % at 10 µM; 1,600 tested, 77% active; AID 652147;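 active means mean percent inhibition of duplicate wells above the buffer-only control mean plus 3 SD of those controls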;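 further: 0% = buffer only wells and 100% = XE-991 inhibitor control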
* = called active by the depositor; i = inactive; . = no result given; + = active, no number.

SMILES | KCNQ1 block | KCNK9 block | Kir21 inh | KCNQ1 pot | KCNK3 inh | hERG protect | KCNQ1 inh valid | CHO KCNQ1 ctr | KCNQ1 ephys val | KCNQ2 spec | KCNQ1 KCNE1 spec
CC(=O)Nc1cccc(OCC(O)Cn2cnc3ccccc32)c1 (stereo unspecified) | i | i | -0.46 | i | i | -4 | . | . | . | . | .
CC(OCC(O)CNCC1COc2ccccc2O1)c1ccc(Cl)cc1 (stereo unspecified) | i | i | -1.4 | i | i | -18 | . | . | . | . | .
Cc1cc(C)c(CSc2ncc(-c3ccc([N+](=O)[O-])cc3)[nH]2)c(C)c1 | 16* | i | 1.7 | i | i | -9 | 140* | 0.43 | i | 93%* | 184%*
CCCCOc1ccc(NC(=O)Cn2c(=O)ccc3c(C)cc(C)nc32)cc1 | i | i | 0.31 | i | i | -1 | . | . | . | . | .
CN1CCN(S(=O)(=O)c2ccc(NC(=O)Nc3cccc(Cl)c3)cc2)CC1 | 11* | i | 0.76 | i | i | -21 | 62* | 0.48 | . | 65%* | i
Cc1nc2cc(NCc3ccccc3O)ccc2n1Cc1ccccc1 | 8* | i | 0.07 | i | i | -6 | 50* | 0.45 | . | i | 43%*
COc1ccc(CCN2C(=O)c3[nH]nc(-c4ccccc4O)c3C2c2cccc(Cl)c2)cc1 (stereo unspecified) | 9* | i | 1.8 | i | i | -4 | 109* | 0.46 | + | 90%* | 140%*
CCc1nnc(NC(=O)C2CC(=O)N(c3ccc(C)cc3)C2)s1 (stereo unspecified) | i | i | 0.06 | i | i | -4 | . | . | . | . | .
O=C(c1cc(COc2cccc(C(F)(F)F)c2)on1)N1CCC(Oc2cccnc2)CC1 | 8* | i | 1.9 | i | i | -16 | 132* | 0.45 | i | 96%* | 85%*
Oc1ccccc1Nc1nc(NCc2ccco2)c2ccccc2n1 | i | i | -0.14 | i | i | -25 | . | . | . | . | .
O=[N+]([O-])c1ccc(SNc2ccccc2)c([N+](=O)[O-])c1 | . | . | . | . | i | . | . | . | . | . | .
Cc1cc(C)nc(NC(=O)c2ccc(COc3ccccc3Cl)cc2)c1 | 8* | i | -0.2 | i | i | -6 | 103* | 0.45 | i | 106%* | 123%*
O=C(c1nc2ccc(Cl)cn2c1CN1CCCC(CO)C1)N1CCc2ccccc2C1 (stereo unspecified) | i | i | -1.4 | i | i | -12 | . | . | . | . | .
Fc1ccc(NC(=S)NCc2cccs2)cc1 | 6* | i | 0.01 | i | i | -7 | 0 | 0.52 | . | i | 48%*
Cc1cccc(NC(=O)Nc2ccc(S(N)(=O)=O)cc2)c1 | i | i | -2 | i | i | -10 | . | . | . | . | .
Cc1nn(-c2ccccc2)c2c1C(c1ccc(F)cc1F)C(C#N)=C(N)O2 (stereo unspecified) | 7* | i | -0.45 | i | i | -6 | 45* | 0.51 | . | i | 52%*
Cc1cc(=O)[nH]c(/N=C(\N)Nc2cccc3ccccc23)n1 | i | i | 2.1 | i | i | -6 | . | . | . | . | .
O=C(Nc1ccc(Cl)cc1)NC1CCCCC1Cc1ccco1 (stereo unspecified) | 8* | i | -0.74 | i | i | -9 | 126* | 0.44 | + | 77%* | 102%*
Cc1ccc(-c2cc3ccccc3nc2N2CCCC2)cc1 | 12* | i | -2 | i | i | -8 | 118* | 0.43 | i | 87%* | 194%*
CC(C)c1cc(C(=O)N2CCN(C(c3ccccc3)c3ccccc3)CC2)no1 | 7* | -7.9* | -0.63 | i | i | -7 | 108* | 0.41 | i | 103%* | 110%*
COC(=O)c1cccc(NC(=S)Nc2ccc(Cl)c(Cl)c2)c1 | 8* | i | 0.07 | i | i | -22 | 168* | 0.5 | i | i | i
COc1ccc(C(=O)COC(=O)c2sc(C)nc2C)cc1OC | . | . | . | . | i | . | . | . | . | . | .
O=C1/C(=C\c2cc([N+](=O)[O-])ccc2O)SC(=S)N1Cc1ccc(Cl)cc1 | 17* | i | -12 | i | i | -31 | 165* | 0.22* | . | i | i
CCOC(=O)C1(CCOc2ccccc2)CCN(Cc2ccc(O)cc2)CC1 | i | i | -0.66 | i | i | -3 | . | . | . | . | .
CC[C@@H]1CC=C[C@H]2[C@H]1C(=O)N(Cc1ccccc1)[C@H]2c1ccoc1 | 9* | i | -3.6 | i | i | -29 | 78* | 0.38* | . | 104%* | 114%*
SMILES | KCNQ1 block | KCNK9 block | Kir21 inh | KCNQ1 pot | KCNK3 inh | hERG protect | KCNQ1 inh valid | CHO KCNQ1 ctr | KCNQ1 ephys val | KCNQ2 spec | KCNQ1 KCNE1 spec
COc1ccc(C(=O)c2sc3nc(C)cc(-c4cccs4)c3c2N)cc1OC | 7* | i | -1.6 | i | i | -10 | 199* | 0.2* | . | i | i
COc1ccc(-c2nc(SCc3ccccc3)n(S(C)(=O)=O)n2)cc1 | i | i | 0.68 | i | i | -7 | . | . | . | . | .
CC(C)(C)c1nc(NC(=O)Nc2ccccc2)sc1Br | 7* | i | 0.77 | i | i | -14 | 92* | 0.51 | i | i | 69%*
O=[N+]([O-])c1ccc(-c2nc3ccc([N+](=O)[O-])cc3[nH]2)cc1 | i | i | 0.33 | i | i | -6 | . | . | . | . | .
Cc1cc(OCCn2ccnc2)ccc1C(C)C | 6* | i | -0.05 | i | i | -10 | 0 | 0.51 | . | 64%* | 42%*
CCOC(=O)c1cnc2ccc(OCC)cc2c1N1CCN(c2ccccc2OC)CC1 | 11* | i | 0.1 | i | i | -16 | 130* | 0.33* | . | 141%* | 182%*
Cc1cccc2nc(CSCc3ccco3)cn12 | i | i | 0.13 | i | i | -7 | . | . | . | . | .
